In ChEMBL document CHEMBL1221179, “An shRNA barcode screen provides insight into cancer cell vulnerability to MDM2 inhibitors” (2006):
Activity calls are given as the source filed them. No cut-off for these calls is given here.

Legend:
MCF7 [1] = assay: Induction of cell cycle arrest in human MCF7 cells transfected with p53-targeting iRNA-based shRNA at 4 uM after 14 days by BrdU incorporation assay; type: functional
MCF7 [2] = assay: Induction of cell cycle arrest in human MCF7 cells transfected hnRNPK-targeting iRNA-based shRNA at 4 uM after 14 days by BrdU incorporation assay; type: functional
MCF7 [3] = assay: Antiproliferative activity against human MCF7 cells at 4 uM after 14 days by coomassie staining; type: functional, cell-based
How it was run: (§1)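 Retrovirally transduced shRNA (GFP control, p53, or two independent 53BP1 hairpins in pRETROSUPER); cells grown in DMEM with 10% fetal calf serum at 37 °C, 5% CO2; left untreated or given 4 µM nutlin-3 for 14 days; cell density shown by Coomassie staining, morphology inspected.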

MCF7 [4] = assay: Antiproliferative activity against human MCF7 cells assessed as appearance of flattened phenotype at 4 uM after 14 days by coomassie staining; type: functional, cell-based; how it was run: as §1
MCF7 [5] = assay: Antiproliferative activity against human MCF7 cells transfected with p53-targeting iRNA-based shRNA assessed as effect on cellular morphology at 4 uM after 14 days by coomassie staining; type: functional, cell-based; how it was run: as §1
A549 = assay: Antiproliferative activity against human A549 cells transfected with 53BP1-targeting iRNA-based shRNA assessed as effect on cellular morphology at 4 uM after 14 days by coomassie staining; type: functional, cell-based; how it was run: as §1
MCF7 [6] = assay: Induction of cell cycle arrest in human MCF7 cells p53-targeting iRNA-based shRNA assessed as accumulation at S phase at 4 uM after 48 hrs by BrdU incorporation assay; type: functional
How it was run: (§2)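 MCF-7 carrying shRNA against GFP (control), p53 or 53BP1, untreated or given 4 µM nutlin-3 for 48 h; 10 µM BrdU pulse 30 min before harvest; ethanol fixation, HCl-Triton permeabilization, borate neutralization; anti-BrdU plus FITC secondary, propidium iodide with RNase; 10,000 cells per sample by flow cytometry; S-phase percentage = BrdU-positive fraction.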

MCF7 [7] = assay: Induction of cell cycle arrest in human MCF7 cells 53BP1-targeting iRNA-based shRNA assessed as accumulation at S phase at 4 uM after 48 hrs by BrdU incorporation assay; type: functional; how it was run: as §2
MCF7 [8] = assay: Induction of p53 expression in human MCF7 cells transfected with 53BP1-targeting iRNA-based shRNA by Western blot analysis; type: functional, cell-based
How it was run: (§3)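 MCF-7 expressing GFP control shRNA or either of two 53BP1 shRNAs; lysates immunoblotted for 53BP1, p53 (DO-1), p21 (C19) and MDM2 (2A10, SMP14) after SDS-PAGE transfer to nitrocellulose.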

MCF7 [9] = assay: Induction of p53 expression in human MCF7 cells by Western blot analysis; type: functional, cell-based; how it was run: as §3
MCF7 [10] = assay: Induction of CDKN1A gene expression in human MCF7 cells transfected with 53BP1-targeting iRNA-based shRNA by Western blot analysis; type: functional, cell-based; how it was run: as §3
MCF7 [11] = assay: Induction of p53 expression in human MCF7 cells assessed as increase in p21CIP1 level after 18 hrs by Western blot method in presence of 2.5 mM caffeine; type: functional, cell-based
How it was run: (§4)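 MCF-7 pretreated 12 h with 2.5 mM caffeine (or not), then exposed to increasing nutlin-3 concentrations for 18 h; lysates run on SDS-PAGE, blotted to nitrocellulose and probed for p53 (DO-1) and p21 (C19).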

MCF7 [12] = assay: Induction of p53 accumulation in human MCF7 cells after 18 hrs by Western blot analysis in presence of 2.5 mM caffeine; type: functional, cell-based; how it was run: as §4
BJ [13] = assay: Induction of p21CIP1 expression in irradiated human BJ cells at 3 uM by Western blot analysis; type: functional, cell-based
How it was run: (§5)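 Normal BJ fibroblasts, with or without 2 Gy irradiation, treated with increasing nutlin-3 concentrations; SDS-PAGE and nitrocellulose immunoblot for p53 stabilization and p21 induction.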

MCF7 [14] = assay: Induction of apoptosis in human MCF7 cells transfected with p53-targeting iRNA-based shRNA at 4 uM after 14 days by BrdU incorporation assay; type: functional, cell-based
MCF7 [15] = assay: Antiproliferative activity against human MCF7 cells transfected with 53BP1-targeting iRNA-based shRNA assessed as effect on cellular morphology at 4 uM after 14 days by coomassie staining; type: functional, cell-based; how it was run: as §1
MCF7 [16] = assay: Induction of apoptosis in human MCF7 cells co-transfected with 53BP1-targeting iRNA-based shRNA at 4 uM after 14 days by BrdU incorporation assay; type: functional, cell-based
BJ [17] = assay: Induction of p21 expression in irradiated human BJ cells at 3 uM by Western blot analysis; type: functional, cell-based; how it was run: as §5
MCF7 [18] = assay: Induction of cell cycle arrest in human MCF7 cells transfected with 53BP1-targeting iRNA-based shRNA at 4 uM after 48 hrs by BrdU incorporation assay

With COc1ccc(C2=N[C@@H](c3ccc(Cl)cc3)[C@@H](c3ccc(Cl)cc3)N2C(=O)N2CCNC(=O)C2)c(OC(C)C)c1 [NUTLIN-3] the Activity (MCF7 [1]) was “Active”, the Activity (MCF7 [2]) was “Active” and the Activity (MCF7 [3]) was “Active”. The Activity (MCF7 [4]) was “Active”, the Activity (MCF7 [5]) was “inactive” and the Activity (A549) was “inactive”. The Activity (MCF7 [6]) was 29%, the Activity (MCF7 [7]) was 17% and the Activity (MCF7 [8]) was “Active”. The Activity (MCF7 [9]) was “Active”, the Activity (MCF7 [10]) was “inactive” and the Activity (MCF7 [11]) was “inactive”. The Activity (MCF7 [12]) was “Active”, the Activity (BJ [13]) was “Active” and the Activity (MCF7 [14]) was “inactive”. For the same molecule, the Activity (MCF7 [15]) was “inactive”, the Activity (MCF7 [16]) was “inactive” and the Activity (BJ [17]) was “Active”. The Activity (MCF7 [18]) was “Active”.
